# Data reported in ChEMBL document CHEMBL3616442, “Unconventional Knoevenagel-type indoles: Synthesis and cell-based studies for the identification of pro-apoptotic agents” (Eur J Med Chem, 2015).
# Key:
# [1] = Growth inhibition of human LOXIMVI cells after 48 hrs by sulforhodamine B assay; format: functional; conditions: LOX IMVI
# Method in brief: (§1)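 NCI 60-cell-line screen. Compounds tested at five 10-fold dilutions from 10^-4 to 10^-8 M. Cells exposed for the last 48 h of a 72 h incubation, growth estimated by sulforhodamine B protein assay. GI50 is the concentration giving 50% growth inhibition. Values beyond the tested range are expressed as greater or lesser than the extreme concentration.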
# MDA-MB-435 = assay: Growth inhibition of human MDA-MB-435 cells after 48 hrs by sulforhodamine B assay; format: functional; conditions: MDA-MB-435, 48 h; method in brief: as §1
# [2] = Growth inhibition of human NCI-ADR-RES cells after 48 hrs by sulforhodamine B assay; format: functional; method in brief: as §1
# HOP-62 = assay: Growth inhibition of human HOP62 cells after 48 hrs by sulforhodamine B assay; format: functional; conditions: HOP-62, 48 h; method in brief: as §1
# NCI-H522 = assay: Growth inhibition of human NCI-H522 cells after 48 hrs by sulforhodamine B assay; format: functional; conditions: NCI-H522, 48 h; method in brief: as §1
# KM12 = assay: Growth inhibition of human KM12 cells after 48 hrs by sulforhodamine B assay; format: functional; conditions: KM12, 48 h; method in brief: as §1
# HT-29 = assay: Growth inhibition of human HT-29 cells after 48 hrs by sulforhodamine B assay; format: functional; conditions: HT-29, 48 h; method in brief: as §1
# NCI-H322M = assay: Growth inhibition of human NCI-H322M cells after 48 hrs by sulforhodamine B assay; format: functional; method in brief: as §1
# SNB-75 = assay: Growth inhibition of human SNB75 cells after 48 hrs by sulforhodamine B assay; format: functional; conditions: SNB-75, 48 h
# SK-OV-3 = assay: Growth inhibition of human SKOV3 cells after 48 hrs by sulforhodamine B assay; format: functional; conditions: SK-OV-3, 48 h
# HCT-116 = assay: Growth inhibition of human HCT116 cells after 48 hrs by sulforhodamine B assay; format: functional; conditions: HCT-116, 48 h; method in brief: as §1
# UACC-257 = assay: Growth inhibition of human UACC257 cells after 48 hrs by sulforhodamine B assay; format: functional; conditions: UACC-257, 48 h
# SR = assay: Growth inhibition of human SR cells after 48 hrs by sulforhodamine B assay; format: functional
# SN12C = assay: Growth inhibition of human SN12C cells after 48 hrs by sulforhodamine B assay; format: functional
# MDA-MB-231 = assay: Growth inhibition of human MDA-MB-231 cells after 48 hrs by sulforhodamine B assay; format: functional; conditions: MDA-MB-231, 48 h; method in brief: as §1
# SK-MEL-2 = assay: Growth inhibition of human SK-MEL-2 cells after 48 hrs by sulforhodamine B assay; format: functional; conditions: SK-MEL-2, 48 h
# MDA-MB-468 = assay: Growth inhibition of human MDA-MB-468 cells after 48 hrs by sulforhodamine B assay; format: functional; conditions: MDA-MB-468, 48 h; method in brief: as §1
# DU-145 = assay: Growth inhibition of human DU145 cells after 48 hrs by sulforhodamine B assay; format: functional; conditions: DU-145, 48 h; method in brief: as §1
# CAKI-1 = assay: Growth inhibition of human CAKI-1 cells after 48 hrs by sulforhodamine B assay; format: functional; conditions: CAKI-1, 48 h; method in brief: as §1
# [3] = Growth inhibition of human MOLT4 cells after 48 hrs by sulforhodamine B assay; format: functional; conditions: MOLT-4, 48 h; method in brief: as §1
# HL-60(TB) = assay: Growth inhibition of human HL-60(TB) cells after 48 hrs by sulforhodamine B assay; format: functional; conditions: HL-60, 48 h
# Method in brief: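 NCI 60-cell-line screen, HL-60(TB) included. Compound given at five 10-fold dilutions from 10^-4 to 10^-8 M. Cells exposed for the last 48 h of a 72 h incubation. Growth or viability estimated by sulforhodamine B protein assay. GI50 is the concentration giving 50% growth inhibition. Values outside the tested range are reported as greater or less than the highest or lowest concentration.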
# SW-620 = assay: Growth inhibition of human SW620 cells after 48 hrs by sulforhodamine B assay; format: functional; conditions: SW-620, 48 h
# HCT-15 = assay: Growth inhibition of human HCT15 cells after 48 hrs by sulforhodamine B assay; format: functional; conditions: HCT-15, 48 h; method in brief: as §1
# [4] = Growth inhibition of human COLO205 cells after 48 hrs by sulforhodamine B assay; format: functional; conditions: COLO 205, 48 h; method in brief: as §1
# [5] = Growth inhibition of human BT549 cells after 48 hrs by sulforhodamine B assay; format: functional; conditions: BT-549, 48 h; method in brief: as §1
# [6] = Growth inhibition of human RXF393 cells after 48 hrs by sulforhodamine B assay; format: functional; conditions: RXF 393, 48 h
# IGROV-1 = assay: Growth inhibition of human IGROV1 cells after 48 hrs by sulforhodamine B assay; format: functional; conditions: IGROV-1, 48 h; method in brief: as §1
# U-251 = assay: Growth inhibition of human U251 cells after 48 hrs by sulforhodamine B assay; format: functional; conditions: U-251, 48 h
# [7] = Growth inhibition of human RPMI8226 cells after 48 hrs by sulforhodamine B assay; format: functional; conditions: RPMI-8226, 48 h
# SNB-19 = assay: Growth inhibition of human SNB19 cells after 48 hrs by sulforhodamine B assay; format: functional; conditions: SNB-19, 48 h
# TK-10 = assay: Growth inhibition of human TK10 cells after 48 hrs by sulforhodamine B assay; format: functional; conditions: TK-10, 48 h
# OVCAR-4 = assay: Growth inhibition of human OVCAR4 cells after 48 hrs by sulforhodamine B assay; format: functional; conditions: OVCAR-4, 48 h; method in brief: as §1
# MT4 = assay: Antiproliferative activity against human MT4 cells after 96 hrs by MTT assay; format: functional, cell-based; conditions: MT4, 96 h
# Method in brief: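 Exponentially growing MT-4 cells (CD4+ human T-cells carrying integrated HTLV-1 genome), seeded at 1×10^5 cells/mL in RPMI-1640 with 10% FCS and antibiotics. Serial dilutions of compound (DMSO stock 100 mM, diluted in medium), 37 °C, 5% CO₂, 96 h. Viability read by MTT. 50% inhibition versus untreated controls by linear regression. Mean ± SD of three independent determinations.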
# PC-3 = assay: Growth inhibition of human PC3 cells after 48 hrs by sulforhodamine B assay; format: functional; conditions: PC-3, 48 h
# SF-268 = assay: Growth inhibition of human SF268 cells after 48 hrs by sulforhodamine B assay; format: functional; conditions: SF-268, 48 h
# Malme-3M = assay: Growth inhibition of human MALME-3M cells after 48 hrs by sulforhodamine B assay; format: functional; method in brief: as §1
# ACHN = assay: Growth inhibition of human ACHN cells after 48 hrs by sulforhodamine B assay; format: functional; method in brief: as §1
# [8] = Growth inhibition of human HOP92 cells after 48 hrs by sulforhodamine B assay; format: functional; conditions: HOP-92, 48 h; method in brief: as §1
# T47D = assay: Growth inhibition of human T47D cells after 48 hrs by sulforhodamine B assay; format: functional
# A549 = assay: Growth inhibition of human A549 cells after 48 hrs by sulforhodamine B assay; format: functional; conditions: A549, 48 h; method in brief: as §1
# A498 = assay: Growth inhibition of human A498 cells after 48 hrs by sulforhodamine B assay; format: functional; conditions: A498, 48 h; method in brief: as §1
# K562 = assay: Growth inhibition of human K562 cells after 48 hrs by sulforhodamine B assay; format: functional; conditions: K562, 48 h; method in brief: as §1
# SK-MEL-5 = assay: Growth inhibition of human SK-MEL-5 cells after 48 hrs by sulforhodamine B assay; format: functional; conditions: SK-MEL-5, 48 h
smiles,measurement,setting,value
COC(=O)/C(=C\c1c(-c2ccccc2)[nH]c2ccccc12)S(C)(=O)=O,GI50,[1],5.1 µM
same,GI50,MDA-MB-435,0.671 µM
same,GI50,[2],3.3 µM
same,GI50,HOP-62,10.7 µM
same,GI50,NCI-H522,3.1 µM
same,GI50,KM12,1.5 µM
same,GI50,HT-29,3.6 µM
same,GI50,NCI-H322M,7.4 µM
same,GI50,SNB-75,2.3 µM
same,GI50,SK-OV-3,12.1 µM
same,GI50,HCT-116,4.2 µM
same,GI50,UACC-257,11.2 µM
same,GI50,SR,8.1 µM
same,GI50,SN12C,3.1 µM
same,GI50,MDA-MB-231,2.4 µM
same,GI50,SK-MEL-2,11.8 µM
same,GI50,MDA-MB-468,5.4 µM
same,GI50,DU-145,2.5 µM
same,GI50,CAKI-1,1.8 µM
same,GI50,[3],4.7 µM
same,GI50,HL-60(TB),3.4 µM
same,GI50,SW-620,2.9 µM
same,GI50,HCT-15,2.4 µM
same,GI50,[4],4.4 µM
same,GI50,[5],4.3 µM
same,GI50,[6],7.2 µM
same,GI50,IGROV-1,1.7 µM
same,GI50,U-251,3.6 µM
same,GI50,[7],6.2 µM
same,GI50,SNB-19,8.7 µM
same,GI50,TK-10,7.7 µM
same,GI50,OVCAR-4,6.2 µM
same,EC50,MT4,0.4 µM
same,GI50,PC-3,4.2 µM
same,GI50,SF-268,4.3 µM
same,GI50,Malme-3M,12.2 µM
same,GI50,ACHN,9.2 µM
same,GI50,[8],6.6 µM
same,GI50,T47D,2.8 µM
same,GI50,A549,5.3 µM
same,GI50,A498,6.6 µM
COc1ccc(-c2[nH]c3ccc(OC)cc3c2/C=C(\C#N)S(=O)(=O)c2ccccc2)cc1,GI50,[1],1.2 µM
same,GI50,MDA-MB-435,0.276 µM
same,GI50,[2],0.494 µM
same,GI50,K562,0.508 µM
same,GI50,HOP-62,3.1 µM
same,GI50,NCI-H522,1.7 µM
same,GI50,KM12,0.654 µM
same,GI50,HT-29,0.435 µM
same,GI50,NCI-H322M,4.3 µM
same,GI50,SNB-75,0.612 µM
same,GI50,SK-OV-3,0.901 µM
same,GI50,HCT-116,0.539 µM
same,GI50,UACC-257,46.1 µM
same,GI50,SR,0.305 µM
same,GI50,SN12C,2.3 µM
same,GI50,MDA-MB-231,1.4 µM
same,GI50,SK-MEL-5,0.319 µM
same,GI50,SK-MEL-2,9 µM
same,GI50,MDA-MB-468,1.3 µM
same,GI50,DU-145,0.875 µM
same,GI50,CAKI-1,4.2 µM
same,GI50,[3],0.765 µM
same,GI50,HL-60(TB),0.899 µM
same,GI50,SW-620,0.54 µM
same,GI50,HCT-15,0.632 µM
same,GI50,[4],0.396 µM
same,GI50,[5],4.8 µM
same,GI50,IGROV-1,10.6 µM
same,GI50,U-251,0.563 µM
same,GI50,[7],1.3 µM
same,GI50,SNB-19,3.2 µM
same,GI50,TK-10,5 µM
same,GI50,OVCAR-4,2.1 µM
same,EC50,MT4,0.2 µM
same,GI50,PC-3,0.534 µM
same,GI50,SF-268,1.6 µM
same,GI50,Malme-3M,3.2 µM
same,GI50,ACHN,1.8 µM
same,GI50,[8],0.698 µM
same,GI50,T47D,0.905 µM
same,GI50,A549,2.8 µM
CC(=O)/C(=C\c1c(-c2ccccc2)[nH]c2ccccc12)S(C)(=O)=O,GI50,[1],3.4 µM
same,GI50,MDA-MB-435,0.415 µM
same,GI50,[2],2.1 µM
same,GI50,K562,0.679 µM
same,GI50,HOP-62,12.1 µM
same,GI50,NCI-H522,3.6 µM
same,GI50,KM12,2.1 µM
same,GI50,HT-29,1.6 µM
same,GI50,NCI-H322M,9.6 µM
same,GI50,SNB-75,1.5 µM
same,GI50,SK-OV-3,4.4 µM
same,GI50,HCT-116,2.9 µM
same,GI50,UACC-257,43.8 µM
same,GI50,SN12C,6.9 µM
same,GI50,MDA-MB-231,5.5 µM
same,GI50,SK-MEL-5,1.9 µM
same,GI50,SK-MEL-2,8.6 µM
same,GI50,MDA-MB-468,1.8 µM
same,GI50,DU-145,3.5 µM
same,GI50,CAKI-1,5.6 µM
same,GI50,[3],4.4 µM
same,GI50,HL-60(TB),2.6 µM
same,GI50,SW-620,2.1 µM
same,GI50,HCT-15,2 µM
same,GI50,[4],3 µM
same,GI50,[5],2.4 µM
same,GI50,[6],2.6 µM
same,GI50,IGROV-1,8.3 µM
same,GI50,U-251,2.9 µM
same,GI50,[7],3 µM
same,GI50,SNB-19,3.4 µM
same,GI50,TK-10,13.5 µM
same,GI50,OVCAR-4,3.8 µM
same,EC50,MT4,0.5 µM
same,GI50,PC-3,4.5 µM
same,GI50,SF-268,4.2 µM
same,GI50,Malme-3M,4.8 µM
same,GI50,ACHN,5.8 µM
same,GI50,[8],3.8 µM
same,GI50,T47D,2.3 µM
same,GI50,A549,7.3 µM
same,GI50,A498,3.9 µM
